Experimental data published in ChEMBL document CHEMBL5058577, “EUbOPEN Chemogenomics Library 2 (Multiplex)” (2022).

System: Fibroblast
Experiment: Multiplex assay against human fibroblast
Format: toxicity, cell-based
Outline: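 Live cells were stained at seeding with Hoechst33342, BioTracker Green Microtubule Cytoskeleton Dye, MitoTracker Red and Annexin V Alexa Fluor 680, then imaged on a CQ1 microscope at 37°C and 5% CO2 after compound addition. CellPathfinder machine-learning gating split cells into Hoechst high-intensity objects or normal cells. Normal cells were split into healthy, pyknosed or fragmented nuclei, and pyknosed cells into mitotic or apoptotic. Tubulin, mitochondrial-mass and membrane-permeability phenotypes are per cents of healthy-nucleus cells.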

[1] = 12 h, 1 µM, compound concentration 1 uM, replicate 1
[2] = 12 h, 1 µM, compound concentration 1 uM, replicate 2
[3] = 12 h, 10 µM, compound concentration 10 uM, replicate 1
[4] = 12 h, 10 µM, compound concentration 10 uM, replicate 2
[5] = 24 h, 1 µM, compound concentration 1 uM, replicate 1
[6] = 24 h, 1 µM, compound concentration 1 uM, replicate 2
[7] = 24 h, 10 µM, compound concentration 10 uM, replicate 1
[8] = 24 h, 10 µM, compound concentration 10 uM, replicate 2
[9] = 48 h, 1 µM, compound concentration 1 uM, replicate 1
[10] = 48 h, 1 µM, compound concentration 1 uM, replicate 2
[11] = 48 h, 10 µM, compound concentration 10 uM, replicate 1
[12] = 48 h, 10 µM, compound concentration 10 uM, replicate 2

## Cc1cc(O)c(-c2ccc([C@@H](C)CN(C)C)cc2)c2c1[nH]c(=O)c1sccc12
[1]
  Population Apoptotic (%): 59%
  Population Fragmented Nuclei (%): 12%
  Population Healthy Nuclei (%): 67%
  Population Hoechst High Intensity Objects (%): 7%
  Population Membrane Permeable-Phenotype (%): 1%
  Population Mitochondria Different-Phenotype (%): 17%
  Population Mitotic Cells (%): 40%
  Population Normal (%): 92%
  Population Pyknosed Nuclei (%): 20%
  Population Tubulin-Different-Phenotype (%): 44%
  Total Cell Count: 145
[2]
  Population Apoptotic (%): 50%
  Population Fragmented Nuclei (%): 22%
  Population Healthy Nuclei (%): 56%
  Population Hoechst High Intensity Objects (%): 2%
  Population Membrane Permeable-Phenotype (%): 4%
  Population Mitochondria Different-Phenotype (%): 12%
  Population Mitotic Cells (%): 50%
  Population Normal (%): 97%
  Population Pyknosed Nuclei (%): 21%
  Population Tubulin-Different-Phenotype (%): 52%
  Total Cell Count: 115
[3]
  Population Apoptotic (%): 69%
  Population Fragmented Nuclei (%): 19%
  Population Healthy Nuclei (%): 63%
  Population Hoechst High Intensity Objects (%): 6%
  Population Membrane Permeable-Phenotype (%): 0%
  Population Mitochondria Different-Phenotype (%): 40%
  Population Mitotic Cells (%): 30%
  Population Normal (%): 93%
  Population Pyknosed Nuclei (%): 16%
  Population Tubulin-Different-Phenotype (%): 90%
  Total Cell Count: 146
[4]
  Population Apoptotic (%): 70%
  Population Fragmented Nuclei (%): 28%
  Population Healthy Nuclei (%): 55%
  Population Hoechst High Intensity Objects (%): 5%
  Population Membrane Permeable-Phenotype (%): 2%
  Population Mitochondria Different-Phenotype (%): 19%
  Population Normal (%): 94%
  Population Pyknosed Nuclei (%): 15%
  Population Tubulin-Different-Phenotype (%): 80%
  Total Cell Count: 137
[5]
  Population Apoptotic (%): 45%
  Population Fragmented Nuclei (%): 11%
  Population Healthy Nuclei (%): 66%
  Population Hoechst High Intensity Objects (%): 7%
  Population Membrane Permeable-Phenotype (%): 0%
  Population Mitochondria Different-Phenotype (%): 27%
  Population Mitotic Cells (%): 54%
  Population Normal (%): 92%
  Population Pyknosed Nuclei (%): 21%
  Population Tubulin-Different-Phenotype (%): 73%
  Total Cell Count: 119
[6]
  Population Apoptotic (%): 52%
  Population Fragmented Nuclei (%): 28%
  Population Healthy Nuclei (%): 54%
  Population Hoechst High Intensity Objects (%): 9%
  Population Membrane Permeable-Phenotype (%): 1%
  Population Mitochondria Different-Phenotype (%): 10%
  Population Mitotic Cells (%): 47%
  Population Normal (%): 90%
  Population Pyknosed Nuclei (%): 16%
  Population Tubulin-Different-Phenotype (%): 56%
  Total Cell Count: 111
[7]
  Population Apoptotic (%): 66%
  Population Fragmented Nuclei (%): 11%
  Population Healthy Nuclei (%): 65%
  Population Hoechst High Intensity Objects (%): 3%
  Population Membrane Permeable-Phenotype (%): 0%
  Population Mitochondria Different-Phenotype (%): 42%
  Population Mitotic Cells (%): 33%
  Population Normal (%): 96%
  Population Pyknosed Nuclei (%): 22%
  Population Tubulin-Different-Phenotype (%): 87%
  Total Cell Count: 122
[8]
  Population Apoptotic (%): 57%
  Population Fragmented Nuclei (%): 30%
  Population Healthy Nuclei (%): 51%
  Population Hoechst High Intensity Objects (%): 8%
  Population Membrane Permeable-Phenotype (%): 3%
  Population Mitochondria Different-Phenotype (%): 34%
  Population Mitotic Cells (%): 42%
  Population Normal (%): 91%
  Population Pyknosed Nuclei (%): 18%
  Population Tubulin-Different-Phenotype (%): 81%
  Total Cell Count: 124
[9]
  Population Apoptotic (%): 70%
  Population Fragmented Nuclei (%): 19%
  Population Healthy Nuclei (%): 55%
  Population Hoechst High Intensity Objects (%): 7%
  Population Membrane Permeable-Phenotype (%): 1%
  Population Mitochondria Different-Phenotype (%): 26%
  Population Mitotic Cells (%): 29%
  Population Normal (%): 92%
  Population Pyknosed Nuclei (%): 24%
  Population Tubulin-Different-Phenotype (%): 70%
  Total Cell Count: 118
[10]
  Population Apoptotic (%): 57%
  Population Fragmented Nuclei (%): 31%
  Population Healthy Nuclei (%): 48%
  Population Hoechst High Intensity Objects (%): 9%
  Population Membrane Permeable-Phenotype (%): 2%
  Population Mitochondria Different-Phenotype (%): 20%
  Population Mitotic Cells (%): 42%
  Population Normal (%): 90%
  Population Pyknosed Nuclei (%): 20%
  Population Tubulin-Different-Phenotype (%): 62%
  Total Cell Count: 103
[11]
  Population Apoptotic (%): 70%
  Population Fragmented Nuclei (%): 17%
  Population Healthy Nuclei (%): 53%
  Population Hoechst High Intensity Objects (%): 10%
  Population Membrane Permeable-Phenotype (%): 0%
  Population Mitochondria Different-Phenotype (%): 53%
  Population Mitotic Cells (%): 29%
  Population Normal (%): 89%
  Population Pyknosed Nuclei (%): 29%
  Population Tubulin-Different-Phenotype (%): 89%
  Total Cell Count: 117
[12]
  Population Apoptotic (%): 71%
  Population Fragmented Nuclei (%): 39%
  Population Healthy Nuclei (%): 43%
  Population Hoechst High Intensity Objects (%): 7%
  Population Mitochondria Different-Phenotype (%): 30%
  Population Mitotic Cells (%): 28%
  Population Normal (%): 92%
  Population Pyknosed Nuclei (%): 16%
  Population Tubulin-Different-Phenotype (%): 85%
  Total Cell Count: 136

## CC(F)(F)CN1CCOc2c(nn(-c3ccccc3Cl)c2-c2ccc(Cl)cc2)C1=O
[1]
  Population Apoptotic (%): 42%
  Population Healthy Nuclei (%): 66%
  Population Hoechst High Intensity Objects (%): 0%
  Population Mitochondria Different-Phenotype (%): 4%
  Population Mitotic Cells (%): 57%
  Population Normal (%): 99%
  Population Pyknosed Nuclei (%): 15%
  Total Cell Count: 125
[2]
  Population Apoptotic (%): 31%
  Population Healthy Nuclei (%): 48%
  Population Mitochondria Different-Phenotype (%): 10%
  Population Mitotic Cells (%): 68%
  Population Normal (%): 93%
  Population Pyknosed Nuclei (%): 25%
  Population Tubulin-Different-Phenotype (%): 61%
  Total Cell Count: 122
[3]
  Population Apoptotic (%): 47%
  Population Healthy Nuclei (%): 66%
  Population Hoechst High Intensity Objects (%): 1%
  Population Mitochondria Different-Phenotype (%): 19%
  Population Mitotic Cells (%): 52%
  Population Normal (%): 98%
  Population Pyknosed Nuclei (%): 17%
  Population Tubulin-Different-Phenotype (%): 49%
  Total Cell Count: 109
[4]
  Population Apoptotic (%): 30%
  Population Healthy Nuclei (%): 53%
  Population Hoechst High Intensity Objects (%): 5%
  Population Mitochondria Different-Phenotype (%): 8%
  Population Mitotic Cells (%): 70%
  Population Normal (%): 94%
  Population Pyknosed Nuclei (%): 15%
  Population Tubulin-Different-Phenotype (%): 57%
  Total Cell Count: 134
[5]
  Population Apoptotic (%): 61%
  Population Healthy Nuclei (%): 65%
  Population Hoechst High Intensity Objects (%): 1%
  Population Mitochondria Different-Phenotype (%): 2%
  Population Mitotic Cells (%): 38%
  Population Normal (%): 98%
  Population Pyknosed Nuclei (%): 15%
  Total Cell Count: 119
[6]
  Population Apoptotic (%): 64%
  Population Healthy Nuclei (%): 52%
  Population Hoechst High Intensity Objects (%): 4%
  Population Mitochondria Different-Phenotype (%): 10%
  Population Mitotic Cells (%): 36%
  Population Normal (%): 95%
  Population Pyknosed Nuclei (%): 20%
  Population Tubulin-Different-Phenotype (%): 75%
  Total Cell Count: 129
[7]
  Population Apoptotic (%): 33%
  Population Healthy Nuclei (%): 65%
  Population Hoechst High Intensity Objects (%): 0%
  Population Mitochondria Different-Phenotype (%): 26%
  Population Mitotic Cells (%): 66%
  Population Normal (%): 99%
  Population Pyknosed Nuclei (%): 10%
  Population Tubulin-Different-Phenotype (%): 58%
  Total Cell Count: 111
[8]
  Population Apoptotic (%): 35%
  Population Healthy Nuclei (%): 54%
  Population Hoechst High Intensity Objects (%): 1%
  Population Mitochondria Different-Phenotype (%): 10%
  Population Mitotic Cells (%): 64%
  Population Normal (%): 98%
  Population Pyknosed Nuclei (%): 14%
  Population Tubulin-Different-Phenotype (%): 60%
  Total Cell Count: 121
[9]
  Population Apoptotic (%): 56%
  Population Healthy Nuclei (%): 63%
  Population Hoechst High Intensity Objects (%): 1%
  Population Mitochondria Different-Phenotype (%): 2%
  Population Mitotic Cells (%): 43%
  Population Normal (%): 98%
  Population Pyknosed Nuclei (%): 11%
  Population Tubulin-Different-Phenotype (%): 35%
  Total Cell Count: 136
[10]
  Population Apoptotic (%): 40%
  Population Healthy Nuclei (%): 53%
  Population Hoechst High Intensity Objects (%): 4%
  Population Mitochondria Different-Phenotype (%): 21%
  Population Mitotic Cells (%): 60%
  Population Normal (%): 95%
  Population Pyknosed Nuclei (%): 7%
  Population Tubulin-Different-Phenotype (%): 72%
  Total Cell Count: 135
[11]
  Population Apoptotic (%): 78%
  Population Healthy Nuclei (%): 56%
  Population Hoechst High Intensity Objects (%): 1%
  Population Mitochondria Different-Phenotype (%): 22%
  Population Mitotic Cells (%): 21%
  Population Normal (%): 98%
  Population Pyknosed Nuclei (%): 11%
  Total Cell Count: 120
[12]
  Population Apoptotic (%): 54%
  Population Healthy Nuclei (%): 54%
  Population Mitochondria Different-Phenotype (%): 7%
  Population Mitotic Cells (%): 45%
  Population Pyknosed Nuclei (%): 7%
  Population Tubulin-Different-Phenotype (%): 57%
  Total Cell Count: 141
